A short description of data set [1]: Half life in human patient with relapsed solid tumor at 20 mg/m'2, iv administered on days 1, 2, 8, 9, 15 and 16 of 28-day cycle over 2 to 10 mins measured on day 1 of cycle 1 by LC-MS/MS analysis. Type of data set: ADME, organism-based. To be noted: in vivo. Summed up:
(§1)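 Patients with relapsed solid tumors (n=3) received carfilzomib IV at 20 mg/m2. Plasma was sampled on Days 1 and 16 of Cycle 1 before dosing, at end of administration, and at 5, 15, 30 min and 1, 2, 4 h after. Samples underwent solid phase extraction and LC-MS/MS with d10-carfilzomib internal standard over 0.100–200 ng/mL. Parameters were derived noncompartmentally (constant IV infusion model) from actual elapsed time from infusion start.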

Data set [2] is described as follows: AUC infinity in human patient with relapsed solid tumor at 20 mg/m'2, iv administered over 2 to 10 mins on days 1, 2, 8, 9, 15 and 16 of 28-day cycle measured on day 1 of cycle 1 by LC-MS/MS analysis. In kind it is ADME, organism-based. Also noted: route intravenous, time infinity. To be noted: plasma. The gist of the method: as §1
The nature of data set [3]: Cmax in human patient with relapsed solid tumor at 20 mg/m'2, iv administered on days 1, 2, 8, 9, 15 and 16 of 28-day cycle over 2 to 10 mins measured on day 16 of cycle 1 by LC-MS/MS analysis. More on the design: route intravenous. In kind it is ADME, organism-based. The settings on record: in vivo. The gist of the method: as §1
In data set [4] the target is Cytochrome P450 2C9 (Homo sapiens, UniProt P11712). The data set is described as follows: Inhibition of CYP2C9 in human liver microsomes using diclofenac as substrate after 5 mins by LC-MS/MS analysis. In kind it is ADME. The gist of the method:
(§2)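 Pooled HLM from 16 donors were incubated at 37°C in duplicate with carfilzomib 0.01–10 µM and probe substrate at about its Km. Substrates were phenacetin, amodiaquine, diclofenac, S-mephenytoin, dextromethorphan, testosterone and midazolam. Protein was 0.1 mg/mL, or 0.05 mg/mL with midazolam. Reactions ran 5 min without preincubation, then were quenched with acetonitrile. Metabolites were measured by LC-MS/MS relative to 0.5% acetonitrile controls.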
In general terms: Liver microsomes are vesicles of endoplasmic reticulum, rich in cytochrome P450 enzymes.

The target of data set [5] is Cytochrome P450 2C19 (Homo sapiens, UniProt P33261). Description: Inhibition of CYP2C19 in human liver microsomes using S-mephenytoin as substrate after 5 mins by LC-MS/MS analysis. Type of data set: ADME. The gist of the method:
as §2

Data set [6] is described as follows: Drug excretion in urine of iv dosed human patient with relapsed and refractory hematological malignancies assessed as morpholino-hPhe-Leu-Phe-Leu-diol metabolite formation administered on days 1, 2, 8, 9, 15 and 16 of 28-day cycle over 2 to 10 mins by LC-MS/MS analysis. Type of data set: ADME, organism-based. To be noted: in vivo.
The target in data set [7] is T1, Cytochrome P450 3A (Homo sapiens, UniProt P08684+P20815+Q9HB55+P24462). Description: Decrease in CYP3A activity in rifampin-treated human hepatocytes assessed as 6-betahydroxytestosterone formation using testosterone as substrate at 2.5 uM after 30 mins by LC-MS/MS analysis. Type of data set: ADME, cell-based, Hepatocyte. To be noted: 0.5 h. Summed up:
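Hepatocytes induced 3 days with 20 µM rifampicin were exposed to fresh medium containing 2.5 µM carfilzomib for 30 min and washed once. They were then incubated with testosterone 200 µM, and 6β-hydroxytestosterone was measured by LC-MS/MS.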

Data set [8] has as its target Cytochrome P450 2D6 (Homo sapiens, UniProt P10635). Description: Inhibition of CYP2D6 in human liver microsomes using dextromethorphan as substrate after 5 mins by LC-MS/MS analysis. Type of data set: ADME. Summed up: as §2
In data set [9] the target is CYP3A (Homo sapiens, UniProt P08684+P20815+P24462+Q9HB55). Description: Time-dependent inhibition of CYP3A in human liver microsomes assessed as testosterone 6-hydroxylation using testosterone as substrate by LC-MS/MS analysis. Type of data set: ADME. The settings on record: probe testosterone (6-hydroxylation). Summed up: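 Pooled HLM (16 donors, mixed sex), 37°C, duplicate. IC50: carfilzomib 0.01–10 µM preincubated 30 min, then testosterone near Km (100 µM) at 0.1 mg/mL protein, 5 min, LC-MS/MS, relative to 0.5% acetonitrile control. KI/kinact: 0–8 µM preincubated 0–30 min with 2.5 mg/mL HLM plus NADPH-generating system, diluted 25-fold, testosterone 200 µM for 5 min.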

Data set [10] concerns the target T1, Cytochrome P450 3A. The data set is described as follows: Decrease in CYP3A activity in human hepatocytes assessed as 6-betahydroxytestosterone formation using testosterone as substrate incubated for 3 days prior to substrate challenge for 30 mins by LC-MS/MS analysis. Type of data set: ADME, cell-based, Hepatocyte. To be noted: 0.5 h. The gist of the method: (§3)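 Hepatocytes from 3 donors were plated on collagen I and cultured 2 days, then treated 3 days with carfilzomib (0.1–2.5 µM), 0.08% DMSO, rifampicin 20 µM or β-naphthoflavone 20 µM, renewed daily. Cells were then incubated in serum-free medium in triplicate with testosterone 200 µM (CYP3A, 30 min, 6β-hydroxytestosterone) or phenacetin 100 µM (CYP1A2, 60 min, acetaminophenol). Products were measured by LC-MS/MS and expressed relative to DMSO.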

For data set [11], the target named is T2, Cytochrome P450 1A2 (Homo sapiens, UniProt P05177).
T2 sequence (P05177 whole entry): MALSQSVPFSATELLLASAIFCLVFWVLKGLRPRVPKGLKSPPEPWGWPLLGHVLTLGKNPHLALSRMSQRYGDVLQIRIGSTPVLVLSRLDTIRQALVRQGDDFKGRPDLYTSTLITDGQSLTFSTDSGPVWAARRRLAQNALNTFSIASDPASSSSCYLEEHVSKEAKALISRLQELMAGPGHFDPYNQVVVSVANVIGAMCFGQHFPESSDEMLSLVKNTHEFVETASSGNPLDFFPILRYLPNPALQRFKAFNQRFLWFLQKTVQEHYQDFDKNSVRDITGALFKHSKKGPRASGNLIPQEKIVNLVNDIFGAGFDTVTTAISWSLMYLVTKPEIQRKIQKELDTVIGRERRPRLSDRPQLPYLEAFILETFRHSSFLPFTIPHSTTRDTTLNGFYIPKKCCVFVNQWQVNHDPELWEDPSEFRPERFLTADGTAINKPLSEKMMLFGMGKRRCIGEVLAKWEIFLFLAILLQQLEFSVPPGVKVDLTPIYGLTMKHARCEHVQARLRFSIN
The data set is described as follows: Decrease in CYP1A2 activity in human hepatocytes assessed as acetaminophenol formation using phenacetin as substrate at 2.5 uM incubated for 3 days prior to substrate challenge for 60 mins by LC-MS/MS analysis. In kind it is ADME, cell-based, Hepatocyte. The settings on record: 1 h. The gist of the method:
as §3

Data set [12] concerns Hepatocyte. The data set is described as follows: Cytotoxicity against human hepatocytes assessed as cell viability by MTT assay. Type of data set: cell-based. The gist of the method:
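MTT viability assay in cultured human hepatocytes from 3 donors after 3 days of carfilzomib exposure (0.1, 0.5, 2.5 µM) with daily medium and compound renewal. Solvent control was 0.08% DMSO.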
Background: Tetrazolium dyes change colour on reduction, which living cells bring about.

The test system of data set [13] is Plasma. Description: Drug metabolism in plasma of human multiple myeloma patient assessed as morpholino-hPhe-Leu-Phe-Leu-diol metabolite formation at 15 mg/m'2, iv administered as single dose measured within first 30 mins after end of drug infusion by LC-MS/MS analysis. Type of data set: ADME, organism-based. The settings on record: in vivo, 0.5 h. Summed up:
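Patients with multiple myeloma received a single 15 mg/m2 carfilzomib dose. Plasma was sampled pre-dose, at end of infusion, at 5, 15, 30 min and at 1, 1.5, 2, 4, 6, 24 h. Samples were protein-precipitated and analyzed by LC-MS/MS (metabolites 0.500–500 ng/mL) with deuterated internal standards.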

Structures are written as SMILES. Some results are limits rather than exact numbers.

For orientation: half-life means how long it takes for the measured level to halve. Read a low half-life as fast loss. What is called AUC(0-inf) is total exposure, with the tail of the curve extrapolated. A high value points to more exposure. As a reminder, the Cmax is the peak of the concentration-time curve. Broadly, the IC50 is the midpoint of a concentration-inhibition curve. As a reminder, the kinact is the maximal first-order rate at which the target is inactivated.

Cytochrome P450 2C19, sequence (P33261 whole entry): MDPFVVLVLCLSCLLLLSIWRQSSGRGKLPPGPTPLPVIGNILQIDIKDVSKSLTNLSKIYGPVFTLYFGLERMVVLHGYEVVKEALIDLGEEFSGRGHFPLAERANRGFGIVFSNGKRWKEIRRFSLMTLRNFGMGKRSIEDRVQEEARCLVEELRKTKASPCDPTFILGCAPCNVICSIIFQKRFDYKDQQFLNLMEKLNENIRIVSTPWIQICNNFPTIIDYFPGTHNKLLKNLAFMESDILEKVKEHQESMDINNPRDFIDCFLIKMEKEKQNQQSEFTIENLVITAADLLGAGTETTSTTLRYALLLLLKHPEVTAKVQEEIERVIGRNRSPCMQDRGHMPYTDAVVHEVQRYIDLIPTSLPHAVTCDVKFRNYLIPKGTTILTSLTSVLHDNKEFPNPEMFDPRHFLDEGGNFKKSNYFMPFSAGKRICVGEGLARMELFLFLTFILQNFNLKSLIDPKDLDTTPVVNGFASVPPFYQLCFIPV
Cytochrome P450 2D6, sequence (P10635 whole entry): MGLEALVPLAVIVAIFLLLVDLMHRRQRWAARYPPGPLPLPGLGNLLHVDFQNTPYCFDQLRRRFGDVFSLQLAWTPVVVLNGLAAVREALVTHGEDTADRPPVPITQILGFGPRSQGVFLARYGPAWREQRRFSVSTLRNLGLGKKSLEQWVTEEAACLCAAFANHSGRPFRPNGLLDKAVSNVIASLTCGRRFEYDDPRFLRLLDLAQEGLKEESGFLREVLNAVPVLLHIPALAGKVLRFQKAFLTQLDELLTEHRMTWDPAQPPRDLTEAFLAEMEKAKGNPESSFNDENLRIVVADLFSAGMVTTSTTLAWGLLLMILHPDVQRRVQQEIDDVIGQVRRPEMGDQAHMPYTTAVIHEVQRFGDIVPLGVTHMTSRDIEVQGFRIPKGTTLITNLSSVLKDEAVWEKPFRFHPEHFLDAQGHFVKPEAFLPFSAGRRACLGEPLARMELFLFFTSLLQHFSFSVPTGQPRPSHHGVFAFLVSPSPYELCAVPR
Cytochrome P450 2C9, sequence (P11712 whole entry): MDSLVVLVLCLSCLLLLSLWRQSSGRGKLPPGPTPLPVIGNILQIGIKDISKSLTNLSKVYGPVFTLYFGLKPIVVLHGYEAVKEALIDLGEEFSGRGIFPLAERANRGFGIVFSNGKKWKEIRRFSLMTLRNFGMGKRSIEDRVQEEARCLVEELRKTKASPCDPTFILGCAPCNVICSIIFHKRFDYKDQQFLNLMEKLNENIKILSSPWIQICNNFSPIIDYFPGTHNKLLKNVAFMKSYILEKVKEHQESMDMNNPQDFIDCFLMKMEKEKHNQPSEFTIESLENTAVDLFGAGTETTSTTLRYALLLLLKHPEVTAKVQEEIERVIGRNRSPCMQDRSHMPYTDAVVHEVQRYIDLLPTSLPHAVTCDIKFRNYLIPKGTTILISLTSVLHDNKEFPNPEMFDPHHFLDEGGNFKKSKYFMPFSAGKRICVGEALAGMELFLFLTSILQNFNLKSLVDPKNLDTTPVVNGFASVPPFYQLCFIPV

In [1], `CC(C)C[C@H](NC(=O)[C@H](CCc1ccccc1)NC(=O)CN1CCOCC1)C(=O)N[C@@H](Cc1ccccc1)C(=O)N[C@@H](CC(C)C)C(=O)[C@@]1(C)CO1` [CARFILZOMIB] showed a half-life of 60 min. For the same compound, in data set [2], the AUC(0-inf) stood at 238 ng·h/mL. The Cmax in data set [3] was 3710 ng/mL. For the same compound, the IC50 in data set [4], in data set [5] and in data set [8] was > 10 µM in each case. The Drug excretion result in data set [6] was “metabolite_detected”. For the same compound, the “inhibition (INH)” value in data set [7] was 14%; in data set [10] it was “Dose-dependent effect”; in [11], “Dose-dependent effect”. Moreover, the Ki in data set [9] was determined as 11 µM. For the same compound, in data set [9], the kinact is 0.00167 s⁻¹. The Activity entry in data set [12] is listed as “Non-toxic”. In addition, in data set [13], the Drug metabolism result was “metabolite_detected”.

The values above are taken from ChEMBL document CHEMBL3526139, “Clinical pharmacokinetics, metabolism, and drug-drug interaction of carfilzomib” (Drug Metab Dispos, 2013).
